Inconclusive results are not listed.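 Rule for the calls, unless noted: active = inhibition over a set limit, the all-compound mean plus 3 SD, in both replicate runs; inconclusive = over that limit in just one replicate run; inactive = at or under that limit in both runs.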 Non-standard residues stand in square brackets, D forms with d. Residues, ends and D or L forms follow the SMILES beside them. ξ: configuration not given here. *: point of attachment. Cbz = O=C(OCc1ccccc1)*; ξV = CC(C)C(N)C(=O)O; OtBu = CC(C)(C)O*
Key:
[1] = OD615 S. cerevisiae growth inhibition, permissive medium, pilot counter-assay, permissive growth control for S. cerevisiae lifespan shortening project (AID 705;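 active = growth inhibition above 25% in both replicates, a cutoff set 3 SD above the mean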); details: OD615, 24 h, at 10 µM, active compounds read high
In short: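 Material: engineered DeaD yeast; Compound: one dose 10 µM, DMSO 0.25% final; Detection: absorbance (optical density) at 615 nm; Buffer or medium: permissive raffinose/galactose medium; Timing: 24 h exposure, 30 °C.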

[2] = Restrictive medium S. cerevisiae growth inhibition, OD615, pilot screen of yeast lifespan reduction project, restrictive growth control (AID 706;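 active = growth inhibition above a set limit, 3 SD over mean compound inhibition, in both replicates, cut at about 43% in these data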;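 note: modified DeaD lifespan yeast strain shifted to restrictive glucose medium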); details: OD615, 48 h, at 10 µM, active compounds read high
In short: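 Buffer or medium: restrictive glucose medium (CSMM-D); test system: modified S. cerevisiae; doses: single dose of 10 µM compound final, 0.25% DMSO; schedule: 48 h compound exposure at 30 °C; detection: absorbance (optical density) measured at 615 nm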

[3] = viability gain of MRP-1-high H69AR cells under doxorubicin, pilot screen, MRP-1 activator project, CellTiter-Glo, duplicate (AID 807;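 active = viability increase at or above a cutoff of the median across tested compounds plus 3 SD, cut at about 8.5% in these data, passing the limit was not always enough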;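 note: compound pretreatment 18-22 h then 72 h combined with doxorubicin; 0% = doxorubicin alone and 100% = vehicle without doxorubicin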); details: H69AR viability with doxorubicin, CellTiter-Glo luminescence; at 10 µM; active compounds read high
[4] = growth suppression of beta-catenin knockout HCT116, pilot screen, human colon tumor cells (AID 823;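 active = cell viability at or below a set limit in both duplicate runs, the limit being the all-compound median minus 4 SD, cut at about 23% in these data, passing the limit was not always enough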;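 note: 0% = wells killed by 20 µM Hyamine and 100% = untreated DMSO cell wells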); details: CellTiter-Glo, 60 h, at 10 µM, active compounds read low
[5] = growth suppression of PTEN-deleted HCT116, pilot screen, cell-based, HCT116 clonal line, CellTiter-Glo (AID 824;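 active = viability at or below 27.92% in each of two runs, the all-compound median minus 4 SD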;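 note: 0% = 20 µM Hyamine control and 100% = vehicle cell control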); details: 60 h, at 10 µM, active compounds read low
[6] = inhibitors of the yeast RAM network, pilot screen, dse1pr::URA3 reporter, 5-FOA selection (AID 869);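 note: 0% = DMSO wells with no growth and 100% = 10 µM 1-NA-PP1 with full growth; RAM network block rescues cells from 5-FOA so hits raise OD615 growth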; details: S. cerevisiae dse1pr::URA3 5-FOA growth, OD615, 2 d; at 10 µM; active compounds read high; strain carries analog-sensitive mutant Cbk1 kinase
[7] = RAM signaling pathway blockade in yeast – S. cerevisiae, Pdr1DBD-CYC8 efflux-inhibited sensitized strain, primary screen (AID 1298;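 active = RAM network inhibition above 8.4% in each of two replicates, 3 SD over the compound average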;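 note: 0% = DMSO untreated cells without growth and 100% = 10 µM 1-NA-PP1 full growth; higher means more yeast growth rescued from 5-FOA killing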); details: S. cerevisiae cbk1-as DSE1-URA3 strain, 5-FOA growth OD615, 2 d; at 50 µM; active compounds read high

CCN1CCN(CCNC(=O)c2ccc(CS(=O)(=O)c3c(Cl)cccc3Cl)o2)CC1
inactive: growth inhibition [1] 5.83% | growth inhibition [2] 6.53% | viability increase [3] -1.94% | viability [4] 110% | viability [5] 103% | inhibition [6] 2.98% | RAM network inhibition [7] 1.59%

Cc1cc2cc(CNS(=O)(=O)N(C)C)ccc2[nH]1
inactive: growth inhibition [1] 0.12% | growth inhibition [2] -6.88% | viability increase [3] -0.59% | viability [4] 101% | viability [5] 106% | inhibition [6] 1.48% | RAM network inhibition [7] 3.27%

CC(C)c1nnc(NC(=O)CSc2ncn[nH]2)s1
inactive: growth inhibition [1] -14.4% | growth inhibition [2] -13.9% | viability increase [3] -0.74% | viability [4] 98.3% | viability [5] 94.2% | inhibition [6] 0.135% | RAM network inhibition [7] 1.34%

O=C(CCS(=O)(=O)c1cccc2nsnc12)N1CCN(C(=O)c2ccco2)CC1
inactive: growth inhibition [1] -2.63% | growth inhibition [2] -12.5% | viability increase [3] -4.22% | viability [4] 103% | viability [5] 102% | inhibition [6] 0.36% | RAM network inhibition [7] 1.07%

CCOc1cc(-c2nc(-c3ccncc3)no2)cc(OCC)c1OCC
inactive: growth inhibition [1] -5.04% | growth inhibition [2] -6.19% | viability increase [3] -5.6% | viability [4] 60.1% | viability [5] 65% | inhibition [6] 1.08% | RAM network inhibition [7] 5.16%

CC1CC(C)CN(C(=O)C(NS(=O)(=O)c2ccc3c(c2)oc(=O)n3C)C(C)C)C1 (stereo not given)
inactive: growth inhibition [1] -16% | growth inhibition [2] -5.28% | viability increase [3] -2.67% | viability [4] 103% | viability [5] 93.6% | inhibition [6] -0.355% | RAM network inhibition [7] 6.92%

COc1cccc(/C=C2\N=C(SC)SC2=O)c1OC
inactive: growth inhibition [1] -20.1% | growth inhibition [2] -7.18% | viability increase [3] -3.76% | viability [4] 89.8% | viability [5] 105% | inhibition [6] 3.8% | RAM network inhibition [7] 8.12%

CCCCOc1ccccc1C1C(C(=O)OC)=C(C)N(C)C(C)=C1C(=O)OC
inactive: growth inhibition [1] -4.46% | growth inhibition [2] -5.04% | viability increase [3] -3.49% | viability [4] 83.1% | viability [5] 79.8% | inhibition [6] 0.225% | RAM network inhibition [7] 8.12%

CC(=O)c1sc2ccccc2c1OC(=O)c1ccco1
inactive: growth inhibition [1] -9.99% | growth inhibition [2] -11.4% | viability increase [3] -4.46% | viability [4] 83% | viability [5] 85.3% | inhibition [6] 0.39% | RAM network inhibition [7] 1.97%

CCN(CC)c1ccc(/C=N/n2c(C)cc(C)cc2=O)cc1
inactive: growth inhibition [1] 0.085% | growth inhibition [2] 7.67% | viability increase [3] -0.57% | viability [4] 105% | viability [5] 93% | inhibition [6] 0.145% | RAM network inhibition [7] 1.36%

CC(C)C(NC(=O)OCc1ccccc1)C(=O)NCC(=O)OC(C)(C)C (stereo not given) (Cbz-[ξV]-Gly-OtBu)
inactive: growth inhibition [1] -5.84% | growth inhibition [2] -2.87% | viability increase [3] 0.2% | viability [4] 96.6% | viability [5] 95.2% | inhibition [6] 1.82% | RAM network inhibition [7] 3.16%

CCCc1cc(C(=O)Nc2cccnc2)no1
inactive: growth inhibition [1] 0.43% | growth inhibition [2] -0.16% | viability increase [3] -1.86% | viability [4] 100% | viability [5] 94.9% | inhibition [6] 0.915% | RAM network inhibition [7] -0.87%

OCCN1CCN(Cc2cc(Br)cc(Br)c2O)CC1
inactive: growth inhibition [1] -18.3% | growth inhibition [2] -14% | viability increase [3] -2.23% | viability [4] 92.6% | viability [5] 96.3% | inhibition [6] 2.87% | RAM network inhibition [7] -0.43%

CCCN(CCC)S(=O)(=O)c1cc(Br)cc2c1N(C(=O)CC)CC2
inactive: growth inhibition [1] -8.33% | growth inhibition [2] -21.3% | viability increase [3] -4.77% | viability [4] 65.9% | viability [5] 69.7% | inhibition [6] 0.885% | RAM network inhibition [7] 4.71%

Cc1cccc(N2CCN(C(c3cccs3)c3nnnn3C(C)(C)C)CC2)c1C (stereo not given)
inactive: growth inhibition [1] -10.2% | growth inhibition [2] -9.96% | viability increase [3] -0.98% | viability [4] 55.5% | viability [5] 56.7% | inhibition [6] 0.97% | RAM network inhibition [7] 5.15%

c1ccc2c(c1)nc(N1CCOCC1)c1nnnn12
inactive: growth inhibition [1] -7.82% | growth inhibition [2] -4.7% | viability increase [3] -3.18% | viability [4] 109% | viability [5] 103% | inhibition [6] 1.38% | RAM network inhibition [7] 10.4%

O=C(Cn1cc2c(n1)CCCCC2)NCc1ccccc1
inactive: growth inhibition [1] -13.4% | growth inhibition [2] 0.525% | viability increase [3] -0.82% | viability [4] 102% | viability [5] 86.5% | inhibition [6] 1.06% | RAM network inhibition [7] 3.47%

Cc1ncc(CO)c2cc(S(=O)(=O)c3ccc(F)cc3)c(=O)oc12
inactive: growth inhibition [1] -11.8% | growth inhibition [2] -4.46% | viability increase [3] -0.48% | viability [4] 104% | viability [5] 96.7% | inhibition [6] 0.14% | RAM network inhibition [7] 1.42%

CC(=O)Nc1cc(-c2nn3c(C)nnc3s2)ccc1C
inactive: growth inhibition [1] 3.93% | growth inhibition [2] 1.4% | viability increase [3] -0.1% | viability [4] 98.7% | viability [5] 90.3% | inhibition [6] 3.41% | RAM network inhibition [7] 3.72%

CCOC(=O)CCc1c(C)c2c(C)nn(-c3ccccc3)c2[nH]c1=O
inactive: growth inhibition [1] -2.26% | growth inhibition [2] -0.33% | viability increase [3] -1.19% | viability [4] 99% | viability [5] 95.9% | inhibition [6] 1.65% | RAM network inhibition [7] 1.84%

CCOC(=O)C1CCCN(C(=O)N2CCOCC2)C1 (stereo not given)
inactive: growth inhibition [1] -4.19% | growth inhibition [2] -5.3% | viability increase [3] -0.82% | viability [4] 97.6% | viability [5] 99.1% | inhibition [6] -0.095% | RAM network inhibition [7] 0.21%

COc1ccc(OC)c(CN2CCN(c3ccccc3OC)CC2)c1
inactive: growth inhibition [1] -7.27% | growth inhibition [2] -8.51% | viability increase [3] -0.4% | viability [4] 61.2% | viability [5] 71.6% | inhibition [6] 1.86% | RAM network inhibition [7] 5.18%

Brc1[nH]nc2ccccc12
inactive: growth inhibition [1] -1.23% | growth inhibition [2] 5.22% | viability increase [3] -3.24% | viability [4] 96.7% | viability [5] 94.9% | inhibition [6] 0.28% | RAM network inhibition [7] 0.05%

CC1CCCC(C)N1c1nnc(N)s1 (stereo not given)
inactive: growth inhibition [1] 0.52% | growth inhibition [2] 30.8% | viability increase [3] -1.42% | viability [4] 104% | viability [5] 102% | inhibition [6] 0.385% | RAM network inhibition [7] 0.17%

COc1cccc(NC(=O)CSc2ncnc3c2oc2ccccc23)c1
inactive: growth inhibition [1] -12.8% | growth inhibition [2] 6.07% | viability increase [3] -2.19% | viability [4] 94.2% | viability [5] 87.3% | inhibition [6] 2.46% | RAM network inhibition [7] 4.42%

Reference: PubChem BioAssay
